This is an account of results in ChEMBL document CHEMBL1134466 (J Med Chem, 2001).

In general, T/C refers to the ratio of treated to control.

In series [1] the test system is Mus musculus. Put plainly: Antitumor activity against B16 murine melanoma at a dose of 7.5 mg/kg (ip) measured as 60-day survivors (% LTS). In kind it is functional. In outline: (§1)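 Female B6D2F1 mice given 0.2 mL fresh B16 tumor brei ip (day 0), from sc-grown B16 in the same strain. Randomized 10/group and dosed ip on days 1-5 in 0.2 mL 1:2:7 Cremophor:ethanol:saline, freshly made. Mice monitored daily and weighed twice weekly; weight change taken on day 8. T/C = 100% × MST treated/control. 60-day survivors counted as long-term and excluded from MST.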

Series [2] deals with Mus musculus. Put plainly: Antitumor activity against B16 murine melanoma at a dose of 7.5 mg/kg (ip) measured as increased life span (% T/C). The series is classed as functional. In outline:
as §1

Series [3] has as its system Mus musculus. Put plainly: Antitumor activity in MX-1 Xenograft Model at a dose of 25 mg/kg (ip) measured as number of mice with partial tumor regression. In kind it is functional. In outline: (§2)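 Nude mice implanted sc by trocar in right foreflank with 1-2 mm3 MX-1 fragments. At ca. 5 × 5 mm (~10 days), pair-matched into groups of 10. Dosed ip days 1-5 in 0.2 mL 1:2:7 Cremophor:ethanol:saline. Weights and caliper measurements taken twice weekly; weight change on day 8. GI = 100% × (1 − tumor weight treated/control). Partial shrinkage = final tumor weight below day-1 weight; complete = tumor gone.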

For series [4], the system named is Mus musculus. Put plainly: Antitumor activity against B16 murine melanoma at a dose of 7.5 mg/kg (ip) measured as percent weight change on day 8. The series is classed as functional. In outline:
as §1

In series [5] the test system is Mus musculus. Put plainly: (§3) Toxicity to bone marrow granulocyte/macrophage progenitors per femur at a dose of 150 mg/kg (ip). The arrangement: dose 150 mg/kg. In kind it is organism-based. The conditions noted are these: in vivo. In outline:
(§4)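 Male B6D2F1 mice (5/group) given drug or vehicle ip, single dose or daily ×5. Femoral marrow harvested 24 h after the last dose and plated at 2 × 10^4 viable nucleated cells/mL in methylcellulose (0.8%) medium with 20% FBS and 10% pokeweed mitogen-stimulated spleen-conditioned medium. Cultured 7 days at 37 °C, 5% CO2; colonies >50 cells counted. Mean colonies given as % of control per femur, mean ± SEM.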

Series [6] deals with Mus musculus. Put plainly: Antitumor activity in MX-1 Xenograft Model at a dose of 25 mg/kg (ip) measured as percent growth inhibition. The series is classed as functional. The conditions noted are these: read-out: GI. In outline: as §2
Series [7] deals with Mus musculus. Put plainly: Antitumor activity against B16 murine melanoma at a dose of 50 mg/kg (ip) measured as 60-day survivors (% LTS). The series is classed as functional. In outline:
as §1

Series [8] relates to Mus musculus. Put plainly: Antitumor activity in MX-1 Xenograft Model at a dose of 50 mg/kg (ip) measured as percent weight change on day 8. In kind it is functional. In outline: as §2
Series [9] relates to Mus musculus. Put plainly: (§5) Toxicity to bone marrow granulocyte/macrophage progenitors per femur at a dose of 200 mg/kg (ip). The conditions noted are these: in vivo. In kind it is organism-based. The arrangement: dose 200 mg/kg. In outline: as §4
For series [10], the system named is Mus musculus. Put plainly: Antitumor activity against B16 murine melanoma at a dose of 50 mg/kg (ip) measured as increased life span (% T/C). In kind it is functional. In outline:
as §1

Series [11] deals with Mus musculus. Put plainly: Antitumor activity against B16 murine melanoma at a dose of 50 mg/kg (ip) measured as percent weight change on day 8. The series is classed as functional. In outline: as §1
Series [12] concerns Mus musculus. Put plainly: Antitumor activity in MX-1 Xenograft Model at a dose of 25 mg/kg (ip) measured as number of mice with complete tumor regression. The series is classed as functional. In outline: as §2
The subject of series [13] is Mus musculus. Put plainly: Toxicity to bone marrow granulocyte/macrophage progenitors per femur at a dose of 50 mg/kg (ip). The series is classed as functional. In outline:
as §4

Series [14] deals with Mus musculus. Put plainly: Antitumor activity in MX-1 Xenograft Model at a dose of 50 mg/kg (ip) measured as number of mice with complete tumor regression. In kind it is functional. In outline: as §2
Series [15] concerns Mus musculus. Put plainly: Toxicity to bone marrow granulocyte/macrophage progenitors per femur at a dose of 100 mg/kg (ip). The series is classed as functional. In outline:
as §4

Series [16] relates to Mus musculus. Put plainly: Antitumor activity in MX-1 Xenograft Model at a dose of 50 mg/kg (ip) measured as percent growth inhibition. The series is classed as functional. The conditions noted are these: read-out: GI. In outline: as §2
The test system of series [17] is Mus musculus. Put plainly: Antitumor activity in MX-1 Xenograft Model at a dose of 50 mg/kg (ip) measured as number of mice with partial tumor regression. The series is classed as functional. In outline:
as §2

Series [18] relates to Mus musculus. The series is described as §3. The series is classed as functional. In outline: as §4
For series [19], the system named is Mus musculus. Put plainly: Antitumor activity against B16 murine melanoma at a dose of 5 mg/kg (ip) measured as 60-day survivors (% LTS). The series is classed as functional. In outline:
as §1

Series [20] deals with Mus musculus. Put plainly: Antitumor activity against B16 murine melanoma at a dose of 5 mg/kg (ip) measured as increased life span (% T/C). In kind it is functional. In outline:
as §1

In series [21] the test system is Mus musculus. The series is described as §5. In kind it is functional. In outline: as §4
Series [22] concerns Mus musculus. Put plainly: Antitumor activity against B16 murine melanoma at a dose of 100 mg/kg (ip) measured as percent weight change on day 8. In kind it is functional. In outline:
as §1

Series [23] concerns Mus musculus. Put plainly: Antitumor activity against B16 murine melanoma at a dose of 100 mg/kg (ip) measured as 60-day survivors (% LTS). The series is classed as functional. In outline:
as §1

Series [24] relates to Mus musculus. Put plainly: Antitumor activity against B16 murine melanoma at a dose of 100 mg/kg (ip) measured as increased life span (% T/C). In kind it is functional. In outline: as §1

On to `O=[N+]([O-])c1ccc(COP(=O)(N(CCCl)CCCl)N(CCCl)CCCl)s1`, for which the LTS in the series on Mus musculus [1] was determined as 20%; in the series with Mus musculus [7] it was 0%. Moreover, the T/C with Mus musculus [2] is given as 248%; in the series on Mus musculus [10] it was 166%. For the same compound, the No. partial with Mus musculus [3] was found to be 10. Also, the Weight change with Mus musculus [4] came out at 10%; with Mus musculus [8], 1%; in the series with Mus musculus [11] it was 8%. The Control with Mus musculus [5] is given as 106%; in the series on Mus musculus [9] it was 81%. Besides, the inhibition in vivo at 25 mg/kg in the series with Mus musculus [6] is more than 99%. In the series on Mus musculus [12], this compound gave a No. total of 0.
As to `O=[N+]([O-])c1ccc(COP(=O)(N(CCBr)CCBr)N(CCBr)CCBr)o1`, the Control in the series with Mus musculus [13] turned out to be 102%; with Mus musculus [15] it was 32%; with Mus musculus [18], 23%. Besides, in the series on Mus musculus [7], the LTS came out at 0%. The compound also registered a No. total with Mus musculus [14] of 4. Further, the Weight change with Mus musculus [8] and in the series on Mus musculus [11] was 11% throughout. Moreover, the T/C in the series with Mus musculus [10] came to 202%. Also, the inhibition in vivo at 50 mg/kg in the series with Mus musculus [16] was more than 99%. The No. partial in the series with Mus musculus [17] is given as 6.
Turning to `O=[N+]([O-])c1ccc(COP(=O)(N(CCBr)CCBr)N(CCBr)CCBr)s1`, the Control in the series with Mus musculus [13] was 93%; in the series with Mus musculus [15], 64%. Also, the Weight change in the series with Mus musculus [11] was found to be 10%. The compound also showed an LTS in the series on Mus musculus [19] of 0%. Besides, in the series with Mus musculus [20], the T/C is reported as 185%.
On to `O=[N+]([O-])c1ccc(COP(=O)(N(CCCl)CCCl)N(CCCl)CCCl)o1`, for which, in the series on Mus musculus [14], the No. total came out at 0. The Weight change was 2% in the series on Mus musculus [8] and 6% with Mus musculus [22]. Also, the Control in the series on Mus musculus [15] is listed as 100%; in the series on Mus musculus [21] it was 26%; in the series on Mus musculus [18], 104%. Moreover, in the series with Mus musculus [23], the LTS came out at 10%. In the series with Mus musculus [16], the inhibition in vivo at 50 mg/kg is 99%. Further, the No. partial in the series with Mus musculus [17] was 7. Also, the T/C in the series on Mus musculus [24] came out at 172%.
